The subject of assay [1] is Streptococcus sp. 'group B'. As to the kind of experiment: Antimicrobial activity against Group B streptococcus serotype Ib R3 harboring Q557E, A400V mutations in PBP 2X and T567I, G539E mutations in PBP 2B by broth microdilution method. The format is functional. The method in brief: (§1)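 Broth microdilution MICs following CLSI guidelines, using a commercial panel system; GBS clinical isolates and reference strains grown in Todd-Hewitt broth at 37°C. Each strain tested five times to confirm reproducibility, with S. pneumoniae ATCC 49619 as quality-control strain. No β-lactamase activity by acidimetric method in any strain.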

Assay [2] relates to Streptococcus sp. 'group B'. Description: Antimicrobial activity against Group B Streptococcus serotype Ia N1 harboring E63K mutation in PBP 2A and L41S mutation in PBP 1B by broth microdilution method. It is filed as functional. Put shortly:
as §1

Assay [3] has as its system Streptococcus sp. 'group B'. As to the kind of experiment: Antimicrobial activity against Group B streptococcus serotype VI R4 harboring Q557E mutation in PBP 2X and T567I, Y262N mutations in PBP 2B by broth microdilution method. The format is functional. The method in brief:
as §1
A general note: Dilution methods test growth across graded concentrations, often in twofold steps.

Assay [4] relates to Streptococcus sp. 'group B'. As to the kind of experiment: Antimicrobial activity against Group B streptococcus serotype VI R5 harboring F395L, V405A, R433H, H438Y, and G648A mutations in PBP 2X and T567I mutation in PBP 2B by broth microdilution method. The format is functional. The method in brief: as §1
The test system of assay [5] is Streptococcus sp. 'group B'. As to the kind of experiment: Antimicrobial activity against Group B streptococcus serotype VI R6 harboring F395L, V405A, R433H, H438Y, A374V and G648A mutations in PBP 2X and T567I mutation in PBP 2B by broth microdilution method. It is filed as functional. The method in brief:
as §1

Assay [6] concerns Streptococcus sp. 'group B'. As to the kind of experiment: Antimicrobial activity against Group B streptococcus serotype VI R1 harboring F395L, V405A, R433H, H438Y, and G648A mutations in PBP 2X and T567I mutation in PBP 2B by broth microdilution method. It is filed as functional. The method in brief: as §1
Assay [7] deals with Streptococcus sp. 'group B'. As to the kind of experiment: Antimicrobial activity against Group B streptococcus R8 harboring T77I, S353F and A514V in PBP 2X; V80A and G613R in PBP 2B; and L45P, N163K, N723S and G527V in PBP 1A by broth microdilution method. The format is functional. The method in brief: as §1
For assay [8], the system named is Streptococcus sp. 'group B'. As to the kind of experiment: Antimicrobial activity against Group B streptococcus serotype Ib N2 harboring E63K mutation in PBP 2A and L41S mutation in PBP 1B by broth microdilution method. The format is functional. Put shortly: as §1
Assay [9] has as its system Streptococcus sp. 'group B'. As to the kind of experiment: Antimicrobial activity against Group B streptococcus serotype Ib C2 harboring E63K mutation in PBP 2A and L41S mutation in PBP 1B by broth microdilution method. The format is functional. The method in brief: as §1
Assay [10] deals with Streptococcus sp. 'group B'. Description: Antimicrobial activity against Group B streptococcus serotype V C1 harboring E63K mutation in PBP 2A and L41S mutation in PBP 1B by broth microdilution method. It is filed as functional. The method in brief: as §1
For assay [11], the system named is Streptococcus sp. 'group B'. Description: Antimicrobial activity against Group B streptococcus serotype III N3 by broth microdilution method. It is filed as functional. Put shortly: (§2)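 Broth microdilution MICs read on a commercial dried panel system (type 3J), following CLSI guidelines. Isolates were grown in Todd-Hewitt broth at 37°C. Each strain was tested five times for reproducibility, with S. pneumoniae ATCC 49619 as the quality-control strain. β-lactamase activity was checked by the acidimetric method.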

Assay [12] has as its system Streptococcus sp. 'group B'. As to the kind of experiment: Antimicrobial activity against Group B streptococcus serotype Ia R7 harboring T77I, F395V and S353F in PBP 2X; V80A and G613R in PBP 2B; and L45P, N163K, N723S and Y470F in PBP 1A by broth microdilution method. It is filed as functional. The method in brief: as §1
In assay [13] the test system is Streptococcus sp. 'group B'. As to the kind of experiment: Antimicrobial activity against Group B Streptococcus serotype V harboring E63K mutation in PBP 2A and L41S mutation in PBP 1B by broth microdilution method.
In assay [14] the test system is Streptococcus sp. 'group B'. Description: Antimicrobial activity against Group B streptococcus serotype VI R2 harboring F395L, V405A, R433H, H438Y, and G648A mutations in PBP 2X and T567I mutation in PBP 2B by broth microdilution method. The format is functional. The method in brief: as §1
Assay [15] deals with Streptococcus sp. 'group B'. Description: Antimicrobial activity against Group B streptococcus serotype VI N4 harboring E63K mutation in PBP 2A and L41S mutation in PBP 1B by broth microdilution method. The format is functional. The method in brief: as §1
Assay [16] deals with Streptococcus sp. 'group B'. As to the kind of experiment: Antimicrobial activity against Group B Streptococcus serotype III NEM 316 by broth microdilution method. The format is functional. Put shortly:
as §2

Converted amounts (≈) assume the structure as drawn. Bounds are passed on as bounds.

As to `C[C@H]1COc2c(N3CCN(C)CC3)c(F)cc3c(=O)c(C(=O)O)cn1c23.C[C@H]1COc2c(N3CCN(C)CC3)c(F)cc3c(=O)c(C(=O)O)cn1c23.O` [LEVOFLOXACIN], the MIC (in general, the lowest concentration found to suppress growth) in assay [1] was greater than 8 µg/mL; in assay [2] it was 1 µg/mL; in [3], 2 µg/mL; in [4] it was 4 µg/mL; in [5], 4 µg/mL; in assay [6], 8 µg/mL. For the same compound, the MIC is greater than 8 µg/mL in assay [7]; 0.5 µg/mL in assay [8]; greater than 8 µg/mL in assay [9]; 0.5 µg/mL in assay [10]; 0.5 µg/mL in [11]; greater than 8 µg/mL in [12]. The MIC in [13] came out at 0.5 µg/mL; in assay [14], 8 µg/mL; in [15], 0.5 µg/mL; in [16], 0.5 µg/mL.
Regarding `CN(C)[C@@H]1C(O)=C(C(N)=O)C(=O)[C@@]2(O)C(O)=C3C(=O)c4c(O)cccc4[C@@](C)(O)[C@H]3C[C@@H]12` [TETRACYCLINE], the minimum inhibitory concentration (MIC) was no more than 0.5 µg/mL in [1]; greater than 4 µg/mL in [2]; greater than 4 µg/mL in assay [3]; greater than 4 µg/mL in assay [4]; greater than 4 µg/mL in assay [5]; greater than 4 µg/mL in [6]. The minimal inhibitory concentration (MIC) is greater than 4 µg/mL in assay [7]; no more than 0.5 µg/mL in assay [8]; no more than 0.5 µg/mL in assay [9]; greater than 4 µg/mL in assay [10]; greater than 4 µg/mL in [11]; greater than 4 µg/mL in [12]. For the same compound, the MIC is greater than 4 µg/mL in assay [13], greater than 4 µg/mL in [14], greater than 4 µg/mL in assay [15] and no more than 0.5 µg/mL in [16].
As to `CC[C@H]1OC(=O)[C@H](C)[C@@H](O[C@H]2C[C@@](C)(OC)[C@@H](O)[C@H](C)O2)[C@H](C)[C@@H](O[C@@H]2O[C@H](C)C[C@H](N(C)C)[C@H]2O)[C@](C)(O)C[C@@H](C)C(=O)[C@H](C)[C@@H](O)[C@]1(C)O` [ERYTHROMYCIN], the MIC in assay [1] was no more than 0.12 µg/mL; in [2] it was no more than 0.12 µg/mL; in assay [3] it was greater than 2 µg/mL; in assay [4], no more than 0.12 µg/mL; in assay [5], no more than 0.12 µg/mL; in assay [6] it was no more than 0.12 µg/mL. In addition, the minimum inhibitory concentration (MIC) was greater than 2 µg/mL in assay [7]; no more than 0.12 µg/mL in assay [8]; no more than 0.12 µg/mL in assay [9]; no more than 0.12 µg/mL in assay [10]; no more than 0.12 µg/mL in assay [11]; greater than 2 µg/mL in [12]. The MIC in assay [13], in assay [14], in assay [15] and in assay [16] was no more than 0.12 µg/mL each time.
Consider `CO/N=C(\C(=O)N[C@@H]1C(=O)N2C(C(=O)[O-])=C(C[n+]3ccn4ncccc43)CS[C@H]12)c1nsc(N)n1` [CEFOZOPRAN], for which the minimum inhibitory concentration (MIC) amounted to 1 µg/mL (≈ 1.94 µM) in assay [1]; 0.12 µg/mL (≈ 0.233 µM) in assay [2]; 0.5 µg/mL (≈ 0.97 µM) in [3]; 0.5 µg/mL (≈ 0.97 µM) in assay [4]; 0.5 µg/mL (≈ 0.97 µM) in assay [5]; 0.5 µg/mL (≈ 0.97 µM) in [6]. Besides, the MIC came to 1 µg/mL (≈ 1.94 µM) in [7]; 0.12 µg/mL (≈ 0.233 µM) in [8]; 0.12 µg/mL (≈ 0.233 µM) in assay [9]; 0.12 µg/mL (≈ 0.233 µM) in assay [10]; 0.12 µg/mL (≈ 0.233 µM) in assay [11]; 2 µg/mL (≈ 3.88 µM) in assay [12]. For the same compound, the minimal inhibitory concentration (MIC) in assay [13] worked out at 0.12 µg/mL (≈ 0.233 µM); in [14], 1 µg/mL (≈ 1.94 µM); in assay [15], 0.12 µg/mL (≈ 0.233 µM); in assay [16], 0.12 µg/mL (≈ 0.233 µM).

These data come from ChEMBL document CHEMBL1275555, “Genetic heterogeneity in pbp genes among clinically isolated group B Streptococci with reduced penicillin susceptibility” (2008).
